Reference: ChEMBL document CHEMBL1153728, “Quercetin reduces inflammatory pain: inhibition of oxidative stress and cytokine production” (2009)
The source made the active and inactive calls.

Tests used:
Mus musculus [1] = assay: Antioxidant activity in ip dosed Swiss mouse assessed as inhibition of carrageenan-induced reduction in GSH level dosed 30 mins before carrageenan challenge measured after 3 hrs by fluorescence spectrophotometry; assay type: functional, organism-based
Procedure, shortened: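 Swiss mice dosed ip 10-100 mg/kg 30 min before intraplantar carrageenin (100 µg/paw) or saline. Plantar skin from five mice pooled 3 h later, homogenized in 100 mM NaH2PO4 pH 8.0/5 mM EGTA, TCA-precipitated. Supernatant reacted with OPT 15 min, fluorescence ex 350/em 420 nm against 0-40 µM GSH standard, in triplicate.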

Mus musculus [2] = assay: Inhibition of carrageenan-induced IL1-beta production in Swiss mouse subcutaneous plantar tissue at 100 mg/kg, ip dosed 30 mins before carrageenan challenge measured after 3 hrs by ELISA; assay type: functional; details: sc
Procedure, shortened: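 Mice dosed ip 100 mg/kg 30 min before intraplantar carrageenin (100 µg/paw). Paw skin removed 3 h later under terminal anesthesia, homogenized in protease-inhibitor buffer. IL-1β measured by ELISA as pg/paw, with saline-injected controls; n = 5.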

Mus musculus [3] = assay: Muscle relaxant activity in Swiss mouse assessed as motor response at 100 mg/kg, ip after 3 hrs 30 mins by rotarod test; assay type: functional, organism-based; design: dose 100 mg/kg
Mus musculus [4] = assay: Antinociceptive activity in ip dosed Swiss mouse assessed as inhibition of acetic acid-induced writhing response administered 30 mins before acetic acid challenge measured for 20 mins; assay type: functional, organism-based
Procedure, shortened: (§1)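 Male Swiss mice pretreated ip (3-100 mg/kg) 30 min before ip acetic acid 0.6% v/v (10 mL/kg) or phenyl-p-benzoquinone 1890 µg/kg in 2% DMSO/saline. Cumulative writhing score counted over 20 min; n = 7.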

Mus musculus [5] = assay: Inhibition of carrageenan-induced neutrophil recruitment in Swiss mouse subcutaneous plantar tissue assessed as myeloperoxidase activity at 100 mg/kg, ip dosed 30 mins before carrageenan challenge measured after 3 hrs by spectrophotometry; assay type: functional, organism-based; design: dose 100 mg/kg
Procedure, shortened: (§2)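 Mice given ip 100 mg/kg 30 min before intraplantar carrageenin (100 µg/paw), TNFα (300 pg/paw) or CXCL1 (20 ng/paw). Plantar tissue taken 3 h later into 50 mM K2HPO4 pH 6.0 with 0.5% HTAB, homogenized, centrifuged. Supernatant read with o-dianisidine/H2O2 at 450 nm, compared to neutrophil standard curve.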

Mus musculus [6] = assay: Antinociceptive activity in Swiss mouse assessed as inhibition of TNF-alpha-induced mechanical hypernociception at 100 mg/kg, ip dosed 30 mins before TNFalpha challenge measured after 3 hrs by electronic pressure-meter test; assay type: functional; details: route intraperitoneal
Mus musculus [7] = assay: Antinociceptive activity in Swiss mouse assessed as inhibition of CXCL1-induced mechanical hypernociception at 100 mg/kg, ip dosed 30 mins before CXCL1 challenge measured after 3 hrs by electronic pressure-meter test; assay type: functional; details: route intraperitoneal
Mus musculus [8] = assay: Inhibition of TNF-alpha-induced neutrophil recruitment in Swiss mouse subcutaneous plantar tissue assessed as myeloperoxidase activity at 100 mg/kg, ip dosed 30 mins before TNFalpha challenge measured after 3 hrs by spectrophotometry; assay type: functional, organism-based; design: dose 100 mg/kg; procedure, shortened: as §2
Mus musculus [9] = assay: Inhibition of CXCL1-induced neutrophil recruitment in Swiss mouse subcutaneous plantar tissue assessed as myeloperoxidase activity at 100 mg/kg, ip dosed 30 mins before CXCL1 challenge measured after 3 hrs by spectrophotometry; assay type: functional, organism-based; design: dose 100 mg/kg; procedure, shortened: as §2
Mus musculus [10] = assay: Antinociceptive activity in Swiss mouse assessed as inhibition of PGE2-induced mechanical hypernociception at 100 mg/kg, ip dosed 30 mins before PGE2 challenge measured after 3 hrs by electronic pressure-meter test; assay type: functional, organism-based; design: dose 100 mg/kg
Mus musculus [11] = assay: Antinociceptive activity in Swiss mouse assessed as inhibition of dopamine-induced mechanical hypernociception at 100 mg/kg, ip dosed 30 mins before dopamine challenge measured after 3 hrs by electronic pressure-meter test; assay type: functional, organism-based; design: dose 100 mg/kg
Mus musculus [12] = assay: Analgesic activity in Swiss mouse assessed as reaction time taken to jump or lick paw at 100 mg/kg, ip after 30 mins of administration by hot plate test; assay type: functional, organism-based; design: dose 100 mg/kg
Procedure, shortened: (§3)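 Male Swiss mice (25-30 g) placed in glass cylinder on hot plate at 55 °C. Two control latencies taken at least 10 min apart; latency rechecked 30 and 60 min after ip dosing. Endpoint is jumping or paw licking, 30 s cutoff.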

Mus musculus [13] = assay: Analgesic activity in Swiss mouse assessed as reaction time taken to jump or lick paw at 100 mg/kg, ip after 60 mins of administration by hot plate test; assay type: functional, organism-based; design: dose 100 mg/kg; procedure, shortened: as §3
Mus musculus [14] = assay: Analgesic activity in Swiss mouse assessed as reaction time taken to jump or lick paw at 8 mg/kg, ip after 30 mins of administration by hot plate test; assay type: functional, organism-based; design: dose 8 mg/kg; procedure, shortened: as §3
Mus musculus [15] = assay: Analgesic activity in Swiss mouse assessed as reaction time taken to jump or lick paw at 8 mg/kg, ip after 60 mins of administration by hot plate test; assay type: functional, organism-based; design: dose 8 mg/kg; procedure, shortened: as §3
Mus musculus [16] = assay: Antinociceptive activity in ip dosed Swiss mouse assessed as inhibition of phenyl-p-benzoquinone-induced writhing response administered 30 mins before phenyl-p-benzoquinone challenge measured for 20 mins; assay type: functional, organism-based; procedure, shortened: as §1
Mus musculus [17] = assay: Antinociceptive activity against formalin-induced pain in Swiss mouse assessed as inhibition of hind paw flinching response during second phase of response at 100 mg/kg, ip dosed 30 mins before formalin challenge measured for 0 to 30 mins; assay type: functional, organism-based; design: dose 100 mg/kg
Procedure, shortened: (§4)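 Male Swiss mice dosed ip (100 mg/kg, vehicle 20% Tween 80 in saline) 30 min before intraplantar formalin 0.1% (25 µL). Paw flinches and licking time counted 0-30 min in 5-min intervals, separating first and second phases; n = 6.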

Mus musculus [18] = assay: Antinociceptive activity against formalin-induced pain in Swiss mouse assessed as inhibition of paw licking response during second phase at 100 mg/kg, ip dosed 30 mins before formalin challenge measured for 0 to 30 mins; assay type: functional, organism-based; design: dose 100 mg/kg; procedure, shortened: as §4
Mus musculus [19] = assay: Antinociceptive activity in ip dosed Swiss mouse assessed as inhibition of carrageenan-induced mechanical hypernociception administered 30 mins before carrageenan challenge measured after 3 hrs by electronic pressure-meter test; assay type: functional, organism-based
Procedure, shortened: (§5)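 Male Swiss mice dosed ip (3-100 mg/kg) or po (30-300 mg/kg) in 20% Tween 80/saline 30 min before intraplantar carrageenin (100 µg/paw). Pressure-meter withdrawal threshold (average of three readings) before and 3 h after; Δ threshold in g; n = 5; one-way ANOVA with Tukey test.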

Mus musculus [20] = assay: Antinociceptive activity in Swiss mouse assessed as inhibition of carrageenan-induced mechanical hypernociception at 3 to 100 mg/kg, ip administered 30 mins before carrageenan challenge measured after 3 hrs by electronic pressure-meter test; assay type: functional; details: dose mg/kg 3-100; route intraperitoneal; procedure, shortened: as §5
Mus musculus [21] = assay: Antinociceptive activity in Swiss mouse assessed as inhibition of carrageenan-induced mechanical hypernociception at 300 mg/kg, po dosed 30 mins before carrageenan challenge measured after 3 hrs by electronic pressure-meter test; assay type: functional; procedure, shortened: as §5
Mus musculus [22] = assay: Antinociceptive activity in Swiss mouse assessed as inhibition of carrageenan-induced mechanical hypernociception at 100 mg/kg, ip dosed 30 mins before carrageenan challenge measured after 1 to 5 hrs by electronic pressure-meter test; assay type: functional, organism-based; design: dose 100 mg/kg
Procedure, shortened: (§6)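 Male Swiss mice given 100 mg/kg ip at 12, 6, 3 h or 30 min before intraplantar carrageenin (100 µg/paw). Mechanical withdrawal threshold by electronic pressure-meter (mean of three readings) at 1, 3 and 5 h after stimulus, expressed as change from baseline.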

Mus musculus [23] = assay: Antinociceptive activity in Swiss mouse assessed as inhibition of carrageenan-induced mechanical hypernociception at 100 mg/kg, ip dosed 3 hrs before carrageenan challenge measured after 3 hrs by electronic pressure-meter test; assay type: functional, organism-based; design: dose 100 mg/kg; procedure, shortened: as §6
Mus musculus [24] = assay: Antiinflammatory activity in Swiss mouse assessed as inhibition of carrageenan-induced paw edema at 100 mg/kg, ip dosed 30 mins before carrageenan challenge measured after 0.5 to 3 hrs; assay type: functional, organism-based; design: dose 100 mg/kg
Procedure, shortened: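 Male Swiss mice; ip pretreatment 30 min before intraplantar carrageenin (100 µg/paw). Paw measured with calliper before and at 30, 60, 120, 180 min after stimulus; edema = VT minus Vo per mouse.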

O=c1c(O)c(-c2ccc(O)c(O)c2)oc2cc(O)cc(O)c12 [QUERCETIN]
inhibition (Mus musculus [1]): Dose-dependent effect
inhibition in vivo at 100 mg/kg (Mus musculus [2]): 36%
Activity (Mus musculus [3]): inactive
inhibition (Mus musculus [4]): Dose-dependent effect
Activity (Mus musculus [5]): inactive
inhibition in vivo at 100 mg/kg (Mus musculus [6]): 51%
inhibition in vivo at 100 mg/kg (Mus musculus [7]): 43%
Activity (Mus musculus [8]): inactive
Activity (Mus musculus [9]): inactive
Activity (Mus musculus [10]): inactive
Activity (Mus musculus [11]): inactive
Activity (Mus musculus [12]): inactive
Activity (Mus musculus [13]): inactive
Activity (Mus musculus [14]): Active
Activity (Mus musculus [15]): Active
inhibition (Mus musculus [16]): Dose-dependent effect
Activity (Mus musculus [17]): Active
Activity (Mus musculus [18]): Active
inhibition (Mus musculus [19]): Dose-dependent effect
inhibition (INH) (Mus musculus [20]): 59%
inhibition in vivo at 300 mg/kg (Mus musculus [21]): 55%
inhibition (Mus musculus [22]): Active
inhibition (Mus musculus [23]): Active
inhibition (Mus musculus [24]): Active
